pKi: −log10 of the molar value.
Experiments:
Digitaria sanguinalis = test: Post-emergence herbicidal activity against Digitaria sanguinalis (hairy crabgrass) assessed as growth inhibition at 150 g ai/ha measured 15 days post compound treatment under green house conditions; type: functional; details: 360 h, read-out: GI
How it was run: (§1)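 Compounds formulated as 100 g/L emulsifiable concentrate (DMF solvent, Tween-80 emulsifier), diluted with water, sprayed post-emergence on pot-grown weeds in clay soil (pH 6.5, 1.6% organic matter). Seeds sown 1-3 cm deep, grown at 15-30 °C. Dicots were treated at the 2-leaf stage and monocots at the 1-leaf stage. Untreated and DMF-treated controls were included. Injury was rated visually 15 days after treatment.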

Poa annua = test: Post-emergence herbicidal activity against Poa annua assessed as growth inhibition at 150 g ai/ha measured 15 days post compound treatment under green house conditions; type: functional; details: 360 h, read-out: GI; how it was run: as §1
Eclipta prostrata = test: Post-emergence herbicidal activity against Eclipta prostrata assessed as growth inhibition at 150 g ai/ha measured 15 days post compound treatment under green house conditions; type: functional; details: 360 h, read-out: GI; how it was run: as §1
Amaranthus retroflexus = test: Post-emergence herbicidal activity against Amaranthus retroflexus assessed as growth inhibition at 150 g ai/ha measured 15 days post compound treatment under green house conditions; type: functional; details: 360 h, read-out: GI; how it was run: as §1
Brassica juncea = test: Post-emergence herbicidal activity against Brassica juncea assessed as growth inhibition at 150 g ai/ha measured 15 days post compound treatment under green house conditions; type: functional; details: 360 h, read-out: GI; how it was run: as §1
Echinochloa crus-galli = test: Post-emergence herbicidal activity against Echinochloa crus-galli (barnyard grass) assessed as growth inhibition at 150 g ai/ha measured 15 days post compound treatment under green house conditions; type: functional; details: 360 h, read-out: GI; how it was run: as §1
[1] = target: T1, Acetolactate synthase, chloroplastic (Arabidopsis thaliana, UniProt P17597)
T1 sequence (P17597 whole entry): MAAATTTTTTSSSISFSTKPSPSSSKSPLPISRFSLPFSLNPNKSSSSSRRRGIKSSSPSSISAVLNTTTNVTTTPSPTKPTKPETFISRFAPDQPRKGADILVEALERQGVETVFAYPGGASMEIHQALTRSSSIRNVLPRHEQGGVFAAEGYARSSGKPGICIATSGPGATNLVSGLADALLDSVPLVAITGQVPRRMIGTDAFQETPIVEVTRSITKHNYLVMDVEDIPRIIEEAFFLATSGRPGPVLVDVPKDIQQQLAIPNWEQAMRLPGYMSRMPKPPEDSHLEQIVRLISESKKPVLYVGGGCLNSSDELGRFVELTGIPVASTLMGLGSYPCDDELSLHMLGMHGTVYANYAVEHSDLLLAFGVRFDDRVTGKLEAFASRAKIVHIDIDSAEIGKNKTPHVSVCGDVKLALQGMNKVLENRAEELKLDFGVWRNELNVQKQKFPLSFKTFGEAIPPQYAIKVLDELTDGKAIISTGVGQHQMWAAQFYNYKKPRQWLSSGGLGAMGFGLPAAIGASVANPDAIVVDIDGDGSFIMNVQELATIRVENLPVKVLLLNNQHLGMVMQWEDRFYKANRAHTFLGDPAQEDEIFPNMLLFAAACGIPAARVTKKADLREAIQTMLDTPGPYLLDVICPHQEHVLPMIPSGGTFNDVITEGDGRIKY

## COc1ccn2nc(S(=O)(=O)Nc3ccc(Br)cc3)nc2n1
Digitaria sanguinalis
  inhibition of growth at 150 g/ha: < 50%
Poa annua
  inhibition of growth at 150 g/ha: < 50%
Eclipta prostrata
  inhibition of growth at 150 g/ha: < 50%
Amaranthus retroflexus
  inhibition of growth at 150 g/ha: < 50%
Brassica juncea
  inhibition of growth at 150 g/ha: < 50%
Echinochloa crus-galli
  inhibition of growth at 150 g/ha: < 50%
[1]
  pKi: < 3.00

## COc1ccn2nc(S(=O)(=O)Nc3ccccc3Br)nc2n1
Digitaria sanguinalis
  inhibition of growth at 150 g/ha: < 50%
Poa annua
  inhibition of growth at 150 g/ha: < 50%
Eclipta prostrata
  inhibition of growth at 150 g/ha: ≥ 80%
Amaranthus retroflexus
  inhibition of growth at 150 g/ha: 50%
Brassica juncea
  inhibition of growth at 150 g/ha: ≥ 80%
Echinochloa crus-galli
  inhibition of growth at 150 g/ha: < 50%
[1]
  pKi: 4.65

## COc1ccn2nc(S(=O)(=O)Nc3ccc(OC(F)(F)F)cc3)nc2n1
Digitaria sanguinalis
  inhibition of growth at 150 g/ha: < 50%
Poa annua
  inhibition of growth at 150 g/ha: < 50%
Eclipta prostrata
  inhibition of growth at 150 g/ha: < 50%
Amaranthus retroflexus
  inhibition of growth at 150 g/ha: < 50%
Brassica juncea
  inhibition of growth at 150 g/ha: < 50%
Echinochloa crus-galli
  inhibition of growth at 150 g/ha: < 50%
[1]
  pKi: < 3.00

## Cc1nc(C)n2nc(S(=O)(=O)Nc3ccc(F)c(F)c3F)nc2c1Cl
Digitaria sanguinalis
  inhibition of growth at 150 g/ha: < 50%
Poa annua
  inhibition of growth at 150 g/ha: < 50%
Eclipta prostrata
  inhibition of growth at 150 g/ha: < 50%
Amaranthus retroflexus
  inhibition of growth at 150 g/ha: < 50%
Brassica juncea
  inhibition of growth at 150 g/ha: < 50%
Echinochloa crus-galli
  inhibition of growth at 150 g/ha: < 50%
[1]
  pKi: < 3.00

## Cc1nc(C)n2nc(S(=O)(=O)Nc3ccccc3F)nc2c1Cl
Digitaria sanguinalis
  inhibition of growth at 150 g/ha: < 50%
Poa annua
  inhibition of growth at 150 g/ha: < 50%
Eclipta prostrata
  inhibition of growth at 150 g/ha: 50%
Amaranthus retroflexus
  inhibition of growth at 150 g/ha: 50%
Brassica juncea
  inhibition of growth at 150 g/ha: 50%
Echinochloa crus-galli
  inhibition of growth at 150 g/ha: < 50%
[1]
  pKi: 4.59

## Cc1cc2nc(S(=O)(=O)Nc3ccc(F)c(F)c3F)nn2c(C)n1
Digitaria sanguinalis
  inhibition of growth at 150 g/ha: < 50%
Poa annua
  inhibition of growth at 150 g/ha: < 50%
Eclipta prostrata
  inhibition of growth at 150 g/ha: 50%
Amaranthus retroflexus
  inhibition of growth at 150 g/ha: < 50%
Brassica juncea
  inhibition of growth at 150 g/ha: < 50%
Echinochloa crus-galli
  inhibition of growth at 150 g/ha: < 50%
[1]
  pKi: < 3.00

## Cc1nc(C(F)(F)F)cc2nc(S(=O)(=O)Nc3ccc(F)c(F)c3F)nn12
Digitaria sanguinalis
  inhibition of growth at 150 g/ha: < 50%
Poa annua
  inhibition of growth at 150 g/ha: < 50%
Eclipta prostrata
  inhibition of growth at 150 g/ha: 50%
Amaranthus retroflexus
  inhibition of growth at 150 g/ha: < 50%
Brassica juncea
  inhibition of growth at 150 g/ha: < 50%
Echinochloa crus-galli
  inhibition of growth at 150 g/ha: < 50%
[1]
  pKi: < 3.00

## Cc1nc(C)n2nc(S(=O)(=O)Nc3ccc(C(F)(F)F)cc3)nc2c1Cl
Digitaria sanguinalis
  inhibition of growth at 150 g/ha: < 50%
Poa annua
  inhibition of growth at 150 g/ha: < 50%
Eclipta prostrata
  inhibition of growth at 150 g/ha: 50%
Amaranthus retroflexus
  inhibition of growth at 150 g/ha: 50%
Brassica juncea
  inhibition of growth at 150 g/ha: < 50%
Echinochloa crus-galli
  inhibition of growth at 150 g/ha: < 50%
[1]
  pKi: < 3.00

## Cc1cc2nc(S(=O)(=O)Nc3ccccc3F)nn2c(C)n1
Digitaria sanguinalis
  inhibition of growth at 150 g/ha: < 50%
Poa annua
  inhibition of growth at 150 g/ha: < 50%
Eclipta prostrata
  inhibition of growth at 150 g/ha: 50%
Amaranthus retroflexus
  inhibition of growth at 150 g/ha: 50%
Brassica juncea
  inhibition of growth at 150 g/ha: 50%
Echinochloa crus-galli
  inhibition of growth at 150 g/ha: < 50%
[1]
  pKi: 4.56

## Cc1nc(C(F)(F)F)cc2nc(S(=O)(=O)Nc3ccccc3F)nn12
Digitaria sanguinalis
  inhibition of growth at 150 g/ha: < 50%
Poa annua
  inhibition of growth at 150 g/ha: < 50%
Eclipta prostrata
  inhibition of growth at 150 g/ha: 50%
Amaranthus retroflexus
  inhibition of growth at 150 g/ha: 50%
Brassica juncea
  inhibition of growth at 150 g/ha: 50%
Echinochloa crus-galli
  inhibition of growth at 150 g/ha: < 50%
[1]
  pKi: 3.24

## Cc1nc(C(F)(F)F)cc2nc(S(=O)(=O)Nc3cc(F)ccc3F)nn12
Digitaria sanguinalis
  inhibition of growth at 150 g/ha: < 50%
Poa annua
  inhibition of growth at 150 g/ha: < 50%
Eclipta prostrata
  inhibition of growth at 150 g/ha: < 50%
Amaranthus retroflexus
  inhibition of growth at 150 g/ha: < 50%
Brassica juncea
  inhibition of growth at 150 g/ha: < 50%
Echinochloa crus-galli
  inhibition of growth at 150 g/ha: < 50%

## Cc1cc2nc(S(=O)(=O)Nc3ccc(C(F)(F)F)cc3Cl)nn2c(C)n1
Digitaria sanguinalis
  inhibition of growth at 150 g/ha: < 50%
Poa annua
  inhibition of growth at 150 g/ha: < 50%
Eclipta prostrata
  inhibition of growth at 150 g/ha: < 50%
Amaranthus retroflexus
  inhibition of growth at 150 g/ha: < 50%
Brassica juncea
  inhibition of growth at 150 g/ha: < 50%
Echinochloa crus-galli
  inhibition of growth at 150 g/ha: < 50%
[1]
  pKi: 3.75

## Cc1cc2nc(S(=O)(=O)Nc3cc(Cl)ccc3C)nn2c(C)n1
Digitaria sanguinalis
  inhibition of growth at 150 g/ha: < 50%
Poa annua
  inhibition of growth at 150 g/ha: < 50%
Eclipta prostrata
  inhibition of growth at 150 g/ha: 50%
Amaranthus retroflexus
  inhibition of growth at 150 g/ha: < 50%
Brassica juncea
  inhibition of growth at 150 g/ha: < 50%
Echinochloa crus-galli
  inhibition of growth at 150 g/ha: < 50%
[1]
  pKi: 5.11

## Cc1cc2nc(S(=O)(=O)Nc3cc(F)ccc3F)nn2c(C)n1
Digitaria sanguinalis
  inhibition of growth at 150 g/ha: < 50%
Poa annua
  inhibition of growth at 150 g/ha: < 50%
Eclipta prostrata
  inhibition of growth at 150 g/ha: < 50%
Amaranthus retroflexus
  inhibition of growth at 150 g/ha: < 50%
Brassica juncea
  inhibition of growth at 150 g/ha: < 50%
Echinochloa crus-galli
  inhibition of growth at 150 g/ha: < 50%
[1]
  pKi: 4.55

## COc1ccn2nc(S(=O)(=O)Nc3c(F)cccc3F)nc2n1
Digitaria sanguinalis
  inhibition of growth at 150 g/ha: < 50%
Eclipta prostrata
  inhibition of growth at 150 g/ha: ≥ 90%
Amaranthus retroflexus
  inhibition of growth at 150 g/ha: ≥ 90%
Brassica juncea
  inhibition of growth at 150 g/ha: ≥ 90%
Echinochloa crus-galli
  inhibition of growth at 150 g/ha: < 50%
[1]
  pKi: 4.73

## COc1ccn2nc(S(=O)(=O)Nc3cc(F)c(F)c(F)c3)nc2n1
Digitaria sanguinalis
  inhibition of growth at 150 g/ha: < 50%
Poa annua
  inhibition of growth at 150 g/ha: < 50%
Eclipta prostrata
  inhibition of growth at 150 g/ha: < 50%
Amaranthus retroflexus
  inhibition of growth at 150 g/ha: < 50%
Brassica juncea
  inhibition of growth at 150 g/ha: < 50%
Echinochloa crus-galli
  inhibition of growth at 150 g/ha: < 50%
[1]
  pKi: < 3.00

## COc1ccn2nc(S(=O)(=O)Nc3cc(F)ccc3F)nc2n1
Digitaria sanguinalis
  inhibition of growth at 150 g/ha: < 50%
Poa annua
  inhibition of growth at 150 g/ha: < 50%
Eclipta prostrata
  inhibition of growth at 150 g/ha: 50%
Amaranthus retroflexus
  inhibition of growth at 150 g/ha: 50%
Brassica juncea
  inhibition of growth at 150 g/ha: 50%
Echinochloa crus-galli
  inhibition of growth at 150 g/ha: < 50%
[1]
  pKi: 4.27

## COc1ccn2nc(S(=O)(=O)Nc3ccccc3F)nc2n1
Digitaria sanguinalis
  inhibition of growth at 150 g/ha: < 50%
Poa annua
  inhibition of growth at 150 g/ha: < 50%
Eclipta prostrata
  inhibition of growth at 150 g/ha: ≥ 80%
Amaranthus retroflexus
  inhibition of growth at 150 g/ha: 50%
Brassica juncea
  inhibition of growth at 150 g/ha: 50%
Echinochloa crus-galli
  inhibition of growth at 150 g/ha: < 50%
[1]
  pKi: 4.59

From ChEMBL document CHEMBL3046780, “Syntheses and herbicidal activity of new triazolopyrimidine-2-sulfonamides as acetohydroxyacid synthase inhibitor” (Bioorg Med Chem, 2010)
